Assay outcomes (PubChem BioAssay)
A selection: hits, their analogues and other compounds. The true share with any hit is near 1.8%.
LMPTP block: LMPTP phosphatase inhibitors, primary screen, biochemical, fluorescence intensity, uHTS; Low molecular weight phosphotyrosine protein phosphatase (Homo sapiens), P24666; recombinant LMPTP-A, OMFP fluorogenic substrate; inhibition, % at 20 µM; hit rate 0.22% among 360,000;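 active = compounds that cut the enzyme signal by at least half of the control window in the single-dose screen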;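 also: plate controls were DMSO wells with enzyme plus substrate for no effect and substrate without enzyme for full effect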
Target sequence (P24666 whole entry, looked up): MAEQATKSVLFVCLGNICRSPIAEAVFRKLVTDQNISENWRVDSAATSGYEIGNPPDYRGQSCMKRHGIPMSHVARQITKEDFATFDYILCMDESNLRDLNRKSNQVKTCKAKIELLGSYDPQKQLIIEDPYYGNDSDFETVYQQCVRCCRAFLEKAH
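Assay system: LMPTP-A enzyme. Input: 0.625 nM LMPTP-A final. Probe or stimulus: 400 µM OMFP. Compound dosing: single 20 µM dose. Schedule: 50 min dark incubation at room temperature. Detection: fluorescence intensity of OMFP turnover product. Read-out: percent inhibition versus substrate-only and uninhibited controls. Benchmarks: no-enzyme low control, uninhibited high control.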
HKDC1 inh: HKDC1 hexokinase inhibitors, primary screen, biochemical, fluorescence, uHTS; hit rate 0.16% among 340,000; inhibition, % at 20 µM; recombinant HKDC1, G6PDH/diaphorase resazurin coupled fluorescence;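 active = inhibition above about 35% when tested at 20 µM, limit read from the data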;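 also: plate controls were DMSO wells with enzyme for no effect and DMSO wells lacking enzyme for full effect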
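Test system: HK5 enzyme. Quantity: 5 µg/mL HK5 final. Reagent: glucose and ATP substrates. Schedule: 90 min reaction incubation at room temperature, dark. Technique: resazurin-to-resorufin fluorescence via G6PDH and diaphorase coupling, 525/613 nm. Control set: DMSO wells with and without enzyme mix.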
DNMT1 inh: human DNMT1 methyltransferase inhibitors, primary screen, biochemical, molecular beacon, fluorescence, HinP1I cleavage, uHTS | DNA (cytosine-5)-methyltransferase 1 (Homo sapiens), P26358 | inhibition (reported as % activation of signal), % at 10 µM | hit rate 0.83% among 360,000 | AID 588458, 2011; in the data active = inhibition above about 50%
Scp1 inh: Scp-1 phosphatase inhibitors, primary screen, biochemical, colorimetric, uHTS; Carboxy-terminal domain RNA polymerase II polypeptide A small phosphatase 1 (Homo …; Recombinant Scp1, phosphopeptide, malachite green phosphate absorbance; inhibition, % at 20 µM; hit rate 0.88% among 340,000; AID 493091, 2011;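 active = inhibition above about 50% at 20 µM, limit read from the data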;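 also: plate controls were DMSO wells with enzyme for no effect and wells lacking enzyme for full effect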
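Assay system: SCP-1 catalytic fragment, aa 76-261 | Buffer or medium: Tris acetate buffer pH 5.5 with MgCl2 and Tween-20 | Compound: One concentration, 20 µM, with 1.0% DMSO | Also added: Phospho 17-mer peptide substrate | Signal: Absorbance at 630 nm | Incubation: 45 min enzyme reaction at room temperature | Measure: % inhibition of SCP-1 phosphate liberation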
SUMO1 PPI mod: modulators of SUMO1 protein-protein interactions, primary screen, biochemical, uHTS. SUMO1 binding to a labelled peptide, TR-FRET, 1 h. inhibition, % at 20 µM. hit rate 0.33% among 360,000; in the data active = inhibition above about 37%
STEP block: STEP phosphatase inhibitors, primary screen, biochemical, fluorescence intensity, uHTS; hit rate 0.25% among 360,000; inhibition, % at 20 µM; recombinant STEP, OMFP fluorogenic substrate;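 active = inhibition at 20 µM, scaled per plate between control wells, above about 37%, limit read from the data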;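 also: 0% = DMSO with enzyme and substrate and 100% = substrate only without enzyme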
Target sequence (P54829 whole entry, looked up): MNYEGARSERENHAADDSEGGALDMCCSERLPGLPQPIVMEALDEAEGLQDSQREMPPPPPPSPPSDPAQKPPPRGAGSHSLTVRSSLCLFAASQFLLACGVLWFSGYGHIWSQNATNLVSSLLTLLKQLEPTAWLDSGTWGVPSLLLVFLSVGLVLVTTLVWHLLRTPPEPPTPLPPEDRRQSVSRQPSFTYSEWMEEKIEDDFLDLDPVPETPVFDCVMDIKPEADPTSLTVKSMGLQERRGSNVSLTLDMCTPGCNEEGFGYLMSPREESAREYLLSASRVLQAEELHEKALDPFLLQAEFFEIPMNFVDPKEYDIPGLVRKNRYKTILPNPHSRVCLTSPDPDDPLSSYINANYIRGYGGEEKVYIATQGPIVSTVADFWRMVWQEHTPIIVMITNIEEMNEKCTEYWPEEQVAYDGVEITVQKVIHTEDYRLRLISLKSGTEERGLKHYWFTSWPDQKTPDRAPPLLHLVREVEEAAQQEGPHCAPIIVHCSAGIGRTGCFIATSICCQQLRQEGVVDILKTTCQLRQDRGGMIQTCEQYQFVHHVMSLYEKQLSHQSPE
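Measure: Control-normalized % inhibition with plate pattern correction | Test system: STEP phosphatase, cell-free reaction | Medium: pH 6.0 Bis-Tris with DTT and Tween 20 | Technique: Fluorescence, 480/540 nm | Times: Reaction 20 min, ambient temperature | Doses: Single compound dose of 20 µM, 1% DMSO final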
DNMT1 inh conf: DNMT1 methyltransferase inhibitor retest, confirmation, biochemical, molecular beacon, fluorescence, single concentration | DNMT1 molecular beacon HinP1I cleavage | shares compounds with DNMT1 inh | inhibition, % at 10 µM | AID 602385, 2012 | hit rate 8% among 2,300;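 active = average inhibition of at least 30% in the single-concentration confirmation test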
DNMT1 interf: beacon fluorescence artifact counter-screen; shares compounds with DNMT1 inh; hit rate 1% among 2,300; AID 602387; activation (fluorescence interference), % at 10 µM; DNMT1 molecular beacon spectral interference counterscreen, fluorescence 485/520;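 active = activation of at least 30% at 10 µM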;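 also: DNMT1 catalytic domain with a HinP1I cleavage step and a FAM/dabcyl DNA beacon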
Starred values were filed as active, the others as inactive; x = no result shown; ! = not confirmed by another sample.

SMILES	LMPTP block	HKDC1 inh	DNMT1 inh	Scp1 inh	SUMO1 PPI mod	STEP block	DNMT1 inh conf	DNMT1 interf
CCC1CCC(C(=O)NNC(=O)c2cc(-c3ccco3)[nH]n2)CC1 (stereo not drawn)	0.2	0.2	51.4*	10.6	2.0	2.8	1.6	5.7
COc1ccc([C@H]2[C@H](C(=O)C(C)(C)C)N3N=Cc4ccccc4C3[C@]23N=C(c2ccccc2)OC3=O)cc1OC (stereo partly drawn)	1.0	1.0	55.0*	-4.6	-5.2	0.7	3.0	1.9
COc1ccccc1CNc1nc(NCc2cccs2)nc2ccsc12	26.7	x	-7.9	x	-0.9	1.5	x	x
CCOc1cccc(NC(=O)CSc2sc3c(O)cc(=O)[nH]c3c2C#N)c1	3.7	-0.8	4.3	-0.6	1.9	4.9	x	x
COc1ccc(C(=O)N/N=C(\C)c2ccc3c(c2)C2C=CCC2C(c2ccccc2)N3)cc1 (stereo not drawn)	1.8	0.7	-50.5	2.9	-0.9	3.3	x	x
O=C(NCCCO)c1c(O)c2cccc3c2n(c1=O)CCC3	0.4	-2.6	-2.1	-6.8	6.9	3.0	x	x
CCc1cccc(NC(=O)Cc2cn(C)c3ccccc23)c1	3.0	1.0	-3.3	-13.2	2.4	30.1	x	x
O=C(CCCN1C(=O)/C(=C\c2ccco2)SC1=S)Nc1ccc(O)cc1C(=O)O	9.2	14.5	98.6*	68.8*	63.5*	43.0*	3.8	-2.5
O=C1/C(=C\c2ccco2)SC(=S)N1c1ccc(O)cc1	-2.3	-6.1	-8.5	-5.2	-10.7	3.3	x	x
CC1=C(C(=O)OCC2CCCCC2)C(c2ccc(O)cc2)NC(=O)N1 (stereo not drawn)	-0.1	0.4	-2.1	-15.6	-0.7	-2.1	x	x
CCOC(=O)c1c(NC(=O)c2cc(-c3ccc(Cl)s3)nc3ccccc23)sc(C(N)=O)c1C	21.2	-4.0	55.6*	9.2	2.1	6.4	13.2	-1.1
Cc1cccc(NC(=O)C2CCN(C(=O)c3ccc(F)cc3)CC2)n1	-0.2	1.8	-1.1	-4.0	3.7	-1.5	x	x
COc1ccc(NS(=O)(=O)c2ccc3c(c2)N(C(C)=O)CC(C)S3)c(OC)c1 (stereo not drawn)	-1.7	-2.0	-1.2	3.4	1.9	0.6	x	x
O=C(CNC(=O)c1ccccc1)Sc1ccccc1	-1.5	-1.4	5.2	-12.4	3.8	-4.0	x	x
Cc1nc(NC(=O)c2ccco2)sc1-c1csc(Nc2ccc(Cl)cc2Cl)n1	2.7	0.7	63.4*	-11.3	12.2	-0.5	2.9	6.1
COCCNC(=O)/C(C#N)=C\c1ccc(CNC(=O)C(=O)Nc2ccc(C)c(C)c2)o1	-1.9	-12.3	-8.6	-6.6	-20.8	2.6	x	x
Cc1cccc(N=C2NC(=O)/C(=C/C=C/c3ccco3)S2)c1	6.3	4.9	85.1*	15.3	13.7	0.4	14.4	1.4
Cc1cc2cc(CNC(=S)NCc3ccccc3)ccc2n1C	19.2	-1.2	77.4*	2.6	-4.1	4.6	1.8	1.8
O=[N+]([O-])c1cc(/C=N/n2c(-c3ccncc3)n[nH]c2=S)ccc1Cl	6.2	6.4	54.9*	-8.0	6.8	-2.9	2.1	4.3
O=C(Nc1ccc2ccccc2c1)NC1CCS(=O)(=O)C1 (stereo not drawn)	-1.5	-4.2	-2.4	-6.6	-3.8	1.2	x	x
COC(=O)C1=C(C)N(Cc2ccccc2)C(=NCc2ccccc2)N[C@H]1c1cccc(F)c1	0.0	0.2	2.5	-0.2	-17.9	0.5	x	x
O=c1nc2c(O)cccn2c2c1c(=O)[nH]c1ccccc12	65.2*	17.4	105.1*	54.8*	31.1	56.9*	6.2	4.1
COc1ccc(C(=O)Nc2ccc(C)cn2)c(OC)c1	-1.1	5.3	73.8*	-9.0	7.0	1.2	1.4	3.0
O=C(Nc1ccc(F)c(Cl)c1)c1cc(C2CCCN(S(=O)(=O)c3cccc4cccnc34)C2)on1 (stereo not drawn)	1.7	x	-3.3	x	3.6	0.0	x	x
O=[N+]([O-])c1ccc(-c2nn(-c3ccccc3)cc2/C=N/n2c(-c3ccncc3)n[nH]c2=S)cc1	1.5	-3.9	56.8*	4.5	23.1	7.5	1.6	0.7
SMILES	LMPTP block	HKDC1 inh	DNMT1 inh	Scp1 inh	SUMO1 PPI mod	STEP block	DNMT1 inh conf	DNMT1 interf
COc1cc(OC)c(OC)cc1/C=C1/Cc2ccccc2C1=O	0.9	2.0	12.6	-4.2	-5.2	-3.2	x	x
CC(C)C(NC(=O)c1ccc2c(c1)OCO2)C(=O)N/N=C/c1cccs1 (stereo not drawn)	0.0	14.0	59.8*	4.9	-5.1	-0.1	1.3	-0.1
CCOc1ccc(CNC(=O)Nc2ccccc2)cc1	-0.3	-5.2	3.9	-12.3	-0.8	0.8	x	x
O=[N+]([O-])c1ccc(/C=C/c2ccc3cccc(O)c3n2)cc1	0.5	-4.9	66.6*	-4.0	-4.2	1.0	8.6	2.4
C[C@H](CO)N1C[C@H](C)[C@@H](CN(C)C(=O)NC2CCCCC2)Oc2ccc(NS(=O)(=O)c3ccccc3)cc2C1=O	-2.1	-3.6	-3.4	-3.5	1.3	-0.4	x	x
CN(C)c1cccc(C(=O)OCc2cc(=O)oc3cc(O)ccc23)c1	21.5	5.1	82.2*	61.5*	14.9	40.8*	8.2	1.7
CC(OC(=O)CCN=C1NS(=O)(=O)c2ccccc21)C(=O)c1ccccc1 (stereo not drawn)	-1.0	-1.5	72.2*	-5.8	7.2	-1.2	4.1	2.2
COc1ccc(C)cc1NC(=O)CN(Cc1nnc(-c2ccc(Cl)cc2)o1)C1CCCC1	9.0	8.1	59.3*	-2.2	-0.4	7.3	-0.2	-1.7
O=C(CCc1nc2ccccc2c(=O)[nH]1)Nc1nnc(SCc2ccccc2F)s1	1.6	11.8	77.1*	-3.9	3.1	2.4	3.3	-0.5
CC(=O)N(CN1C(=O)c2ccccc2C1=O)c1ccc2c(c1)oc1ccccc12	0.0	11.8	79.0*	-4.4	-10.6	-0.6	2.3	1.8
COc1ccc(NC(=O)CCCC(=O)OCC(F)(F)C(F)F)cc1	-0.1	-11.3	74.9*	0.2	-0.4	-3.6	4.2	0.8
CC(C)=C1C(=O)NN(c2ccc(F)c(Cl)c2)C1=O	0.2	10.5	4.3	-2.7	5.6	4.6	x	x
Cc1ccc(-c2nc3ccccc3o2)cc1NC(=S)NC(=O)c1cc2ccccc2o1	0.1	-2.3	48.7	-7.1	-1.7	1.3	x	x
COc1ccccc1CN1CC(C(=O)NCCc2ncccc2C)CCC1=O (stereo not drawn)	-3.3	-7.2	2.2	-2.0	0.9	-1.4	x	x
